Experimental data from ChEMBL document CHEMBL1136659, “Benzamide derivatives as blockers of Kv1.3 ion channel” (Bioorg Med Chem Lett, 2003).

Experiments:
[1] = target: T1, Potassium voltage-gated channel subfamily A member 3 (Homo sapiens, UniProt P22001); assay: Inhibition of Kv1.3 ion channel. Measured in the Rb_Kv assay: [86Rb+] efflux from CHO cells stably transfected with Kv1.3 channel.; format: functional, cell-based
[2] = Inhibition of DiTc binding to Kv1.x channel in human brain membranes; format: cell membranes, Membrane
Method in brief: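 Displacement of diTC (C20-C29 ditritio-correolide) binding to human brain membranes carrying Kv1.x channels, primarily heteromultimeric Kv1.1/Kv1.2.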

[3] = target: T1, Potassium voltage-gated channel subfamily A member 3; assay: Inhibition of DiTc binding to Kv1.3 channel in human brain membranes; format: cell membranes, Membrane
[4] = target: T1, Potassium voltage-gated channel subfamily A member 3; assay: Inhibition of [86Rb+] efflux from CHO cells stably transfected with Kv1.3 channel; format: functional, cell-based

T1 sequence (P22001 whole entry): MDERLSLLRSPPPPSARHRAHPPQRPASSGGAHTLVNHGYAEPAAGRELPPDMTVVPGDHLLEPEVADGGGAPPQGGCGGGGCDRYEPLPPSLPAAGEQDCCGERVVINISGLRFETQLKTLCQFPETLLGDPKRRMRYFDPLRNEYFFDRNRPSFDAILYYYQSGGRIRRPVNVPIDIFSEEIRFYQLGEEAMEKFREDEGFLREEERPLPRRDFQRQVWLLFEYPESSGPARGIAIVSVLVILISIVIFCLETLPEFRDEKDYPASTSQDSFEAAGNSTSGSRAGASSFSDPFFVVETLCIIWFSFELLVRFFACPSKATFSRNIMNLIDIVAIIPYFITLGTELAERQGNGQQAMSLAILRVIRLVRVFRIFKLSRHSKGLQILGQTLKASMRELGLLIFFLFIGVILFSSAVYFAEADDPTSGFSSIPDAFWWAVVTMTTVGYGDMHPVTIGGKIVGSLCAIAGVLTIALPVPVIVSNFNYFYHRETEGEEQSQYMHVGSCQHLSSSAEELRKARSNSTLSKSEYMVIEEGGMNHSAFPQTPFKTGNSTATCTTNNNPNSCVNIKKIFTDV

## C=CCNC(=O)O[C@H]1CC[C@@](CNC(=O)c2cccc3c2OCC3)(c2ccccc2)CC1
[1]
  IC50: 3.73 µM

## C=CCNC(=O)N[C@H]1CC[C@@](CNC(=O)c2ccccc2OC)(c2ccccc2)CC1
[2]
  IC50: 0.12 µM
[3]
  IC50: 0.029 µM
[4]
  IC50: 0.15 µM

## COc1ccccc1C(=O)NC[C@]1(c2ccccc2)CC[C@@H](NC(=O)c2ccccc2)CC1
[1]
  IC50: 1.56 µM

## C=CCN(C)C(=O)O[C@H]1CC[C@@](CNC(=O)c2ccccc2OC)(c2ccccc2)CC1
[1]
  IC50: 0.32 µM

## COc1ccccc1C(=O)NC[C@]1(c2ccccc2)CC[C@@H](OC(=O)NCCO)CC1
[1]
  IC50: 0.31 µM

## COCCCNC(=O)O[C@H]1CC[C@](CNC(=O)c2ccccc2OC)(c2ccccc2)CC1
[1]
  IC50: 0.13 µM

## O=C1CCC(CNC(=O)c2ccccc2)(c2ccccc2)CC1
[1]
  IC50: > 30 µM

## C=CCNC(=O)O[C@H]1CC[C@](CNC(=O)c2ccccc2OC)(c2ccccc2)CC1
[2]
  IC50: 0.17 µM
[3]
  IC50: 0.14 µM
[4]
  IC50: 0.13 µM

## COc1ccccc1C(=O)NC[C@]1(c2ccccc2)CC[C@H](NC(=O)CCc2ccccc2)CC1
[1]
  IC50: 0.12 µM

## COc1ccccc1C(=O)NC[C@]1(c2ccccc2)CC[C@@H](NC(=O)c2cccc(Br)c2)CC1
[1]
  IC50: > 30 µM

## COc1ccccc1C(=O)NC[C@]1(c2ccccc2)CC[C@H](NC(=O)c2ccccc2)CC1
[1]
  IC50: 0.075 µM

## COc1cccc(C(=O)NCC2(c3ccccc3)CCC(=O)CC2)c1
[1]
  IC50: > 30 µM

## COc1ccccc1C(=O)NCC1CCCCC1
[1]
  IC50: > 30 µM

## CCCCNC(=O)O[C@H]1CC[C@@](CNC(=O)c2ccccc2OC)(c2ccccc2)CC1
[1]
  IC50: 0.09 µM

## COCCNC(=O)O[C@H]1CC[C@@](CNC(=O)c2ccccc2OC)(c2ccccc2)CC1
[1]
  IC50: 0.14 µM

## COCCCNC(=O)O[C@H]1CC[C@@](CNC(=O)c2ccccc2OC)(c2ccccc2)CC1
[1]
  IC50: 0.145 µM

## C=CCNC(=O)N[C@H]1CC[C@](CNC(=O)c2ccccc2OC)(c2ccccc2)CC1
[2]
  IC50: 0.125 µM
[3]
  IC50: 0.08 µM
[4]
  IC50: 0.14 µM

## COc1ccccc1C(=O)NC[C@]1(c2ccccc2)CC[C@@H](NC(=O)CCc2ccccc2)CC1
[1]
  IC50: 0.57 µM

## COc1ccccc1C(=O)NC[C@]1(c2ccccc2)CC[C@@H](NC(=O)C=C(C)C)CC1
[1]
  IC50: 0.47 µM

## COc1ccccc1C(=O)NC[C@]1(c2ccccc2)CC[C@@H](OC(=O)NCc2ccccc2)CC1
[1]
  IC50: 1.7 µM

## COc1ccccc1C(=O)NC[C@]1(c2ccccc2)CC[C@H](OC(=O)NC(C)C)CC1
[1]
  IC50: 0.13 µM

## CCC(=O)N[C@H]1CC[C@@](CNC(=O)c2ccccc2OC)(c2ccccc2)CC1
[1]
  IC50: 0.21 µM

## COc1ccccc1C(=O)NC[C@]1(c2ccccc2)CC[C@@H](NC(C)=O)CC1
[1]
  IC50: 0.47 µM

## CCCNC(=O)O[C@H]1CC[C@@](CNC(=O)c2ccccc2OC)(c2ccccc2)CC1
[2]
  IC50: 0.03 µM
[3]
  IC50: 0.005 µM
[4]
  IC50: 0.05 µM

## CNC(=O)O[C@H]1CC[C@@](CNC(=O)c2ccccc2OC)(c2ccccc2)CC1
[2]
  IC50: 0.033 µM
[3]
  IC50: 0.005 µM
[4]
  IC50: 0.058 µM

## C=CCN(C)C(=O)O[C@H]1CC[C@](CNC(=O)c2ccccc2OC)(c2ccccc2)CC1
[1]
  IC50: 0.145 µM

## COc1ccccc1C(=O)NC[C@]1(c2ccccc2)CC[C@@H](OC(=O)NC(C)C)CC1
[1]
  IC50: 0.075 µM

## COc1ccccc1C(=O)NC[C@]1(c2ccccc2)CC[C@@H](NC(=O)SC)CC1
[1]
  IC50: 0.15 µM

## COc1ccccc1C(=O)NC[C@]1(c2ccccc2)CC[C@H](OC(=O)NCCO)CC1
[1]
  IC50: 0.095 µM

## CCOc1ccccc1C(=O)NCC1(c2ccccc2)CCC(=O)CC1
[1]
  IC50: 0.58 µM

## C=CCN(C)C(=O)N[C@H]1CC[C@](CNC(=O)c2ccccc2OC)(c2ccccc2)CC1
[1]
  IC50: 0.195 µM

## CNC(=O)O[C@H]1CC[C@](CNC(=O)c2ccccc2OC)(c2ccccc2)CC1
[2]
  IC50: 0.104 µM
[3]
  IC50: 0.099 µM
[4]
  IC50: 0.15 µM

## C=C(C)CNC(=O)O[C@H]1CC[C@](CNC(=O)c2ccccc2OC)(c2ccccc2)CC1
[1]
  IC50: 0.12 µM

## COc1ccccc1C(=O)NC[C@]1(c2ccccc2)CC[C@H](OC(=O)Nc2ccccc2)CC1
[1]
  IC50: 0.12 µM

## COc1ccccc1C(=O)NC[C@]1(c2ccccc2)CC[C@@H](NC(=O)c2ccc(Br)cc2)CC1
[1]
  IC50: > 30 µM

## COc1ccccc1C(=O)N(C)CC1(c2ccccc2)CCC(=O)CC1
[1]
  IC50: > 30 µM

## COCCNC(=O)O[C@H]1CC[C@](CNC(=O)c2ccccc2OC)(c2ccccc2)CC1
[1]
  IC50: 0.14 µM

## CCCC(=O)N[C@H]1CC[C@@](CNC(=O)c2ccccc2OC)(c2ccccc2)CC1
[1]
  IC50: 0.2 µM

## C=CCNC(=O)O[C@H]1CC[C@@](CNC(=O)c2cc(Cl)ccc2OC)(c2ccccc2)CC1
[1]
  IC50: 0.23 µM

## COc1ccccc1C(=O)NC[C@]1(c2ccccc2)CC[C@H](NC(=O)Cc2ccccc2)CC1
[1]
  IC50: 0.13 µM

## CNc1ccccc1C(=O)NCC1(c2ccccc2)CCC(=O)CC1
[1]
  IC50: 0.6 µM

## COc1ccccc1C(=O)NC[C@]1(c2ccccc2)CC[C@@H](NC(=O)Cc2ccccc2)CC1
[1]
  IC50: 1.05 µM

## COc1ccccc1C(=O)NC[C@]1(c2ccccc2)CC[C@H](OC(=O)NCCCc2ccccc2)CC1
[1]
  IC50: 0.535 µM

## C/C=C/C(=O)N[C@H]1CC[C@](CNC(=O)c2ccccc2OC)(c2ccccc2)CC1
[1]
  IC50: 0.1 µM

## CCCCNC(=O)O[C@H]1CC[C@](CNC(=O)c2ccccc2OC)(c2ccccc2)CC1
[1]
  IC50: 0.14 µM

## C=CCOC(=O)N[C@H]1CC[C@](CNC(=O)c2ccccc2OC)(c2ccccc2)CC1
[2]
  IC50: 0.068 µM
[3]
  IC50: 0.072 µM
[4]
  IC50: 0.09 µM

## COc1ccccc1C(=O)NC[C@]1(c2ccccc2)CC[C@H](OC(=O)NCCc2ccccc2)CC1
[1]
  IC50: 0.42 µM

## COc1ccccc1C(=O)NCC1(c2ccccc2)CCC(=O)CC1
[1]
  IC50: 0.2 µM

## C=CCN(CC=C)C(=O)O[C@H]1CC[C@](CNC(=O)c2ccccc2OC)(c2ccccc2)CC1
[1]
  IC50: 0.205 µM

## COc1ccc(C(=O)NCC2(c3ccccc3)CCC(=O)CC2)cc1
[1]
  IC50: 10 µM

## C=CCNC(=O)O[C@H]1CC[C@@](CNC(=O)c2ccccc2OC)(c2ccccc2)CC1
[2]
  IC50: 0.112 µM
[3]
  IC50: 0.018 µM
[4]
  IC50: 0.07 µM

## C=CCOC(=O)N[C@H]1CC[C@@](CNC(=O)c2ccccc2OC)(c2ccccc2)CC1
[1]
  IC50: 0.242 µM

## COc1ccccc1C(=O)NC[C@]1(c2ccccc2)CC[C@@H](OC(=O)Nc2ccccc2)CC1
[1]
  IC50: > 30 µM

## COc1ccccc1C(=O)NC[C@]1(c2ccccc2)CC[C@H](OC(=O)NCc2ccccc2)CC1
[1]
  IC50: 0.245 µM

## COc1ccccc1C(=O)N(C)CC1(c2ccccc2)CCNCC1
[1]
  IC50: > 30 µM

## COc1ccccc1S(=O)(=O)NCC1(c2ccccc2)CCC(=O)CC1
[1]
  IC50: > 30 µM

## COc1ccccc1C(=O)NC[C@]1(c2ccccc2)CC[C@@H](NC(=O)c2ccccc2Br)CC1
[1]
  IC50: 2.79 µM

## C=CCNC(=O)O[C@H]1CC[C@@](CNC(=O)c2cc(F)ccc2O)(c2ccccc2)CC1
[1]
  IC50: 0.14 µM

## C=CCNC(=O)O[C@H]1CC[C@@](CNC(=O)c2cccc(Cl)c2OC)(c2ccccc2)CC1
[1]
  IC50: 8.38 µM

## CCCNC(=O)O[C@H]1CC[C@](CNC(=O)c2ccccc2OC)(c2ccccc2)CC1
[2]
  IC50: 0.076 µM
[3]
  IC50: 0.079 µM
[4]
  IC50: 0.1 µM

## C=CCNC(=O)O[C@H]1CC[C@@](CNC(=O)c2cccnc2OC)(c2ccccc2)CC1
[1]
  IC50: 0.325 µM

## C=CCN(CC=C)C(=O)O[C@H]1CC[C@@](CNC(=O)c2ccccc2OC)(c2ccccc2)CC1
[1]
  IC50: 0.84 µM

## C=C(C)CNC(=O)O[C@H]1CC[C@@](CNC(=O)c2ccccc2OC)(c2ccccc2)CC1
[1]
  IC50: 0.09 µM

## C/C=C/C(=O)N[C@H]1CC[C@@](CNC(=O)c2ccccc2OC)(c2ccccc2)CC1
[1]
  IC50: 0.44 µM

## COC(=O)N[C@H]1CC[C@@](CNC(=O)c2ccccc2OC)(c2ccccc2)CC1
[1]
  IC50: 0.135 µM

## O=C1CCC(CNC(=O)c2cccc(Cl)c2)(c2ccccc2)CC1
[1]
  IC50: 30 µM

## C=CCOC(=O)O[C@H]1CC[C@](CNC(=O)c2ccccc2OC)(c2ccccc2)CC1
[1]
  IC50: 0.23 µM

## C=CCNC(=O)O[C@H]1CC[C@@](CNC(=O)c2cccc(Cl)c2O)(c2ccccc2)CC1
[1]
  IC50: 7.2 µM
